SENP1 FRET inh: inhibitors of human SENP1 SUMO protease catalytic domain. AID 624204. Q9P0U3. inhibition, % at 10 µM. recombinant SENP1 catalytic domain, CyPet-SUMO1-YPet FRET cleavage. 0.21% of 360,000 active;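 active = inhibition at least 30% at 10 µM, raw YFP signal under a set limit, fluorescence ratio 0.5 to 1.5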;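 note: 0% = enzyme with DMSO and 100% = no enzyme wells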
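Assay system – human recombinant His6-tagged SENP1 catalytic domain enzyme · Input – SENP1 enzyme, 20 pM final · Buffer or medium – Tris pH 8 buffer plus EDTA, NaCl, BME, BSA, NP40, catalase · Schedule – 50 min reaction at room temperature · Technique – FRET read of cyan and yellow fluorescence · Control set – no-enzyme wells low, DMSO-plus-enzyme wells high control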
SENP6 block: inhibitors of human SENP6 protease. Q9GZR1. Recombinant SENP6 catalytic domain, aminoluciferin luminescence. inhibition, % at 10 µM. 1.8% of 330,000 active;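 active = inhibition above about 50% at the single tested dose, limit read from the data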;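 note: plate controls were DMSO wells with enzyme for no effect and DMSO wells lacking enzyme for full effect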
SENP8 block-1: inhibitors of human SENP8 protease | inhibition, % at 10 µM | purified SENP8, Z-RLRGG-aminoluciferin cleavage, luminescence | AID 2540 | Q96LD8 | 1.2% of 330,000 active; in the data active = inhibition above about 50%
Target sequence (Q96LD8 whole entry, looked up): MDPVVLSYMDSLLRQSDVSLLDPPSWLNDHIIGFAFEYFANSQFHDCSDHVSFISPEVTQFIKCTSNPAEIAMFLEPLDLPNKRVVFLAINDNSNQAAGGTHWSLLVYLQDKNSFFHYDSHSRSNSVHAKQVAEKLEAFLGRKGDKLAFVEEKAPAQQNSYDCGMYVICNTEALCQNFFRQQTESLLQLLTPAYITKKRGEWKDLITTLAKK
HSP90 inh: inhibitors of HSP90 luciferase refolding in rabbit reticulocyte lysate; luciferase refolding luminescence, 3 h; inhibition, % at 5.6 µM; 0.91% of 290,000 active;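 active = inhibition above the screen-wide mean plus 3 SD, computed separately per campaign, cut at about 16% in these data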;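 note: 0% = DMSO wells and 100% = 60 µM geldanamycin wells; inhibitors lower the luminescence because luciferase stays unfolded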
SENP7 inh: SENP7 protease inhibition; recombinant SENP7, Z-RLRGG-aminoluciferin luminescence, 40 min; Q9BQF6; inhibition, % at 5 µM; 1.5% of 330,000 active;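 active = inhibition above about 50% at the single test dose, limit read from the data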;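 note: plate controls were DMSO with enzyme for no effect and no enzyme buffer wells for full effect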
Target sequence (Q9BQF6 706-1050 limits assumed): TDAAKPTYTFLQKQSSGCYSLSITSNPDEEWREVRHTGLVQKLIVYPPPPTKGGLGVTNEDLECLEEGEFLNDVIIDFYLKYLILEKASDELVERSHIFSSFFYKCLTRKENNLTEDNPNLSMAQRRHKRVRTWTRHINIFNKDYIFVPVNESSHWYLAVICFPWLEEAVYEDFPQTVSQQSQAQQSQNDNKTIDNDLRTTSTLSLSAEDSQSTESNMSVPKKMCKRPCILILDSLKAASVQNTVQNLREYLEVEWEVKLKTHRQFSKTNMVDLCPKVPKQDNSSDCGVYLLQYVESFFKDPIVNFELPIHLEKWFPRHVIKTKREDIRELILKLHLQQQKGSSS
SENP8 block-2: inhibitors of human SENP8 protease; Q96LD8; recombinant SENP8, Nedd8 substrate fluorescence; inhibition, % at 20 µM; 0.64% of 360,000 active; AID 602440; in the data active = inhibition mostly above about 40%, no sharp cut-off; inactive = mostly below about 27%
SENP8 conf: confirmation of human SENP8 protease inhibitors; inhibition, % at 12.5 µM; 40% of 6,200 active; AID 488912; Recombinant SENP8, Z-RLRGG-aminoluciferin luminescence, 60 min; shares compounds with SENP7 inh;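 active = mean inhibition across replicates above about 50%, limit read from the data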
SENP6 confirm: confirmation of human SENP6 protease inhibitors; shares compounds with SENP7 inh; recombinant SENP6, Z-RLRGG-aminoluciferin luminescence; inhibition, % at 12.5 µM; 58% of 6,200 active
SENP7 conf: human SENP7 inhibition, confirmed; recombinant SENP7, Z-RLRGG-aminoluciferin luminescence, 40 min; shares compounds with SENP7 inh; 69% of 6,200 active; inhibition, % at 12.5 µM
Casp3 SENP sel: inhibits human caspase-3 in SENP selectivity test; inhibition, % at 12.5 µM; shares compounds with SENP7 inh; AID 488918; 60% of 6,200 active; purified caspase-3, Z-DEVD-aminoluciferin luminescence, 60 min;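 active = mean inhibition above about 50%, limit read from the data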;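 note: plate controls were enzyme with DMSO for no effect and wells without caspase-3 for full effect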
SENP luc ctr: luminescence interference (SENP counter-screen) | Pre-incubated SENP8/Z-RLRGG-aminoluciferin, luciferase luminescence interference | shares compounds with SENP7 inh | 39% of 6,200 active | inhibition, % at 12.5 µM;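 active = mean inhibition above about 50% when retested at one dose, limit read from the data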;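 note: plate controls were DMSO wells with completed reaction for no effect and substrate without enzyme for full effect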
The depositor's hits bear a star; i = inactive; / = no result shown. This is a sample that favours compounds with a hit; in the whole collection about 2.9% have one here.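 Rule for the calls, unless noted: active = mean inhibition above about 50% in the one-dose retest (limit read from the data); inactive = the rest.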

SMILES	SENP1 FRET inh	SENP6 block	SENP8 block-1	HSP90 inh	SENP7 inh	SENP8 block-2	SENP8 conf	SENP6 confirm	SENP7 conf	Casp3 SENP sel	SENP luc ctr
CCC(=O)OCCNc1cc(Sc2nc3ccccc3s2)c2nonc2c1[N+](=O)[O-]	-14	72*	41	4	44	60*	1	12	-4	-2	-3
S=c1[nH]nc(C2CCCCC2)n1/N=C/c1c(Cl)cccc1Cl	2	6	-5	4	9	21	/	/	/	/	/
Cc1cccc2c(N=NC(=O)c3ccc(NS(=O)(=O)c4cccs4)cc3)c(O)[nH]c12	2	-9	8	/	-6	24	/	/	/	/	/
CCOc1ccc2nc(NC(=O)Nc3cccs3)sc2c1	1	68*	57*	-4	40	-5	51*	61*	82*	32	38
COc1ccc(CN2C[C@@H](CO)O[C@@H](n3cnc4c(NC5CC5)ncnc43)C2)cc1	3	/	/	/	/	9	/	/	/	/	/
COc1cccc(-c2nc3ccc(O)cc3c(=O)o2)c1	-8	89*	74*	-5	87*	-36	-6	81*	96*	80*	87*
Cc1ccc(O)c(NC(=O)c2noc3c2CCCCC3)c1	0	-43	76*	5	80*	-4	30	24	46	21	41
c1ccc2c(c1)oc1c(Nc3ccc4c(c3)OCO4)ncnc12	-11	13	13	0	59*	-187	-9	4	10	19	7
Oc1ccc(/C=N/Nc2ncc(Br)cn2)c(O)c1	1	86*	58*	4	72*	9	73*	73*	90*	70*	75*
Cc1[nH]n(C(N)=S)c(=O)c1N=Nc1cccc(C(F)(F)F)c1	3	79*	81*	7	38	25	-6	1	8	5	1
O=C(CN1C(=O)C2(OCCCO2)c2ccccc21)NCc1ccccc1	2	-16	-4	1	52*	5	-8	-4	-8	4	1
CCN(CC(=O)Nc1ccc(NC(C)=O)cc1)C(=O)c1ccc(Sc2nncn2C)c([N+](=O)[O-])c1	1	/	/	/	/	-4	/	/	/	/	/
O=C(/C=C/c1cccc(Cl)c1)Nc1ccncc1	2	-2	-10	-1	-4	8	/	/	/	/	/
CC1(C(=O)Nc2cccc(OC(F)(F)F)c2)Cc2c(-c3ccc(C(N)=O)cc3)ccnc2O1 (centres undefined)	0	/	/	/	/	14	/	/	/	/	/
O=C1/C(=C\c2ccc(O)c(O)c2)SC(=S)N1Cc1ccccc1	-26	55*	47	1	-8	36*	70*	69*	72*	18	49
Clc1c(-c2ccccc2)nnn1-c1ccccc1	0	91*	76*	-3	77*	16	74*	81*	96*	75*	76*
O=C(Nc1ccc(S(=O)(=O)Nc2ncccn2)cc1)c1nn(Cc2ccccc2)c(=O)c2ccccc12	-3	85*	66*	3	17	2	4	17	26	36	9
Cc1ccc(C(=O)NN=Cc2ccc3c(c2)OCO3)cc1	1	/	/	/	/	-127	/	/	/	/	/
COCCCNc1ccn2nc(-c3ccc(OCc4ccccc4)cc3)cc2n1	-42	/	/	/	/	i	/	/	/	/	/
COc1cc(OC)cc(C(=O)NCC(=O)OCc2ccc(Cl)c(Cl)c2)c1	0	-5	-10	/	1	5	/	/	/	/	/
COCCNC(=O)C1(C)CCCN(C(=O)COc2ccccc2)C1 (centres undefined)	1	/	/	/	/	9	/	/	/	/	/
FC(F)(F)c1nc2cc3nc4ccccc4[nH]c3cc2n1	4	54*	49	2	28	8	67*	65*	86*	80*	70*
COc1ccc(-c2nnc(-c3ccccc3)o2)cc1OC	0	58*	35	0	64*	-304	50	50	84*	76*	68*
O=C1C=C(Nc2ccccc2O)c2ccccc2C1=O	30*	88*	77*	4	1	-173	-6	86*	67*	19	-5
Cc1ccc2nc(-c3ccc(NC(=O)COCC(=O)O)cc3)sc2c1	-60	79*	82*	-2	63*	-444	90*	90*	99*	82*	87*
SMILES	SENP1 FRET inh	SENP6 block	SENP8 block-1	HSP90 inh	SENP7 inh	SENP8 block-2	SENP8 conf	SENP6 confirm	SENP7 conf	Casp3 SENP sel	SENP luc ctr
N#Cc1c(/N=C/c2cc3ccccc3s2)sc2c1CCC2	-24	-24	-17	9	-14	10	/	/	/	/	/
O=C(c1cc(-c2ccccc2)on1)N1CCCCCC1	0	5	-2	14	5	9	/	/	/	/	/
COc1cccc2sc3cc(C#Cc4ccccn4)ccc3c(=O)c12	-33	17	11	/	-1	-242	/	/	/	/	/
CC1CCN(C(=O)c2cc3ccccc3cc2O)CC1	4	-10	-3	-4	2	-25	/	/	/	/	/
CS(=O)(=O)Nc1cccc(NC(=O)C2Cc3c(-c4ccco4)ccnc3O2)c1 (centres undefined)	1	/	/	/	/	5	/	/	/	/	/
Cc1cccc(C)c1NC(=O)C1(C)CSCC(=O)N1Cc1ccco1 (centres undefined)	-2	/	/	/	/	14	/	/	/	/	/
O=C(Nc1ccc2c(c1)OCCO2)c1cccc(Cl)c1	1	87*	77*	3	85*	14	7	86*	97*	85*	86*
Cc1cccc(-c2nnc(-c3ccc(N)cc3)o2)c1	1	8	37	7	53*	-351	47	65*	88*	63*	40
CCOc1ccc(NC(=O)Nc2cccn(Cc3ccccc3)c2=O)cc1	0	38	21	3	19	-89	/	/	/	/	/
CCN(CC)C(=O)C1=C(C)N(CCCOC)C(=O)C(CC(=O)NCc2ccco2)C1 (centres undefined)	1	/	/	/	/	7	/	/	/	/	/
O=c1c2c(nc3cc(-c4cccc(Cl)c4)[nH]n13)CCC2	0	50*	45	1	57*	-270	-25	-11	12	20	-8
CCc1ccccc1NC(=O)C1CCCN(c2nccc(C)n2)C1 (centres undefined)	-1	-3	0	-4	1	-24	/	/	/	/	/

Source: PubChem
